# Screening data deposited in PubChem by several laboratories.
# The entries come from a sample that favours hits as a whole.
# UPR XBP1 act: activators of adaptive XBP1 UPR arm, primary screen, cell-based, CHO-XBP1 luciferase reporter, luminescence, uHTS; activation, % at 20 µM; 330,000 tested, 0.33% active; IRE1-XBP1 UPR activation; percent of tunicamycin response, DMSO as zero;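 active = versus positive control, 20 µM dose yields 30% or more activation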;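 note: 100% = tunicamycin at 10 µg/mL and 0% = DMSO only wells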
#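 Material: CHO-XBP1 cells stably carrying IRE1-XBP1-driven luciferase reporter | Medium: F12 with 10% serum | Compound dosing: 20 µM single concentration, DMSO 1% | Incubation: Overnight seeding at 37 °C, 6 h compound treatment at 37 °C | Detection: Steady-Glo luminescence read | Read-out basis: % activation of reporter signal versus tunicamycin and DMSO controls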
# CHOP inhibitor: inhibitors of CHOP promoter induction, primary screen, cell-based, unfolded protein response, luciferase reporter. CHO-K1 CHOP-promoter luciferase, tunicamycin-induced, 15-18 h. inhibition, % at 10 µM. 220,000 tested, 3.8% active;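 active = compounds that reduced the stress-induced luciferase reporter signal by more than about 70% of percent inhibition, limit read from the data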;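 note: 0% = tunicamycin plus vehicle and 100% = wells without tunicamycin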
# CHOP UPR activ: activators of apoptotic CHOP UPR arm, primary screen, cell-based, CHO-CHOP luciferase reporter, luminescence, uHTS; UPR activation; percent of tunicamycin response over DMSO baseline; activation, % at 10 µM; 330,000 tested, 0.34% active; AID 449763, 2010;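 active = at 10 µM dose, activation of 40% or more, normalized to positive control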;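 note: 100% = tunicamycin at 10 µg/mL and 0% = DMSO alone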
#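 Test system: CHO-CHOP cells, stable luciferase reporter of PERK-eIF2a-CHOP signalling | Quantity: 500 CHO-CHOP cells per well | Buffer or medium: F12 plus 10% serum | Compound dosing: 10 µM single point, 0.5% DMSO | Schedule: 6 h compound treatment, 37 °C | Signal: Luciferase luminescence | Control set: Tunicamycin high control, DMSO low control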
# GAA850 FXN act: FXN promoter activators, primary screen, cell-based, luciferase luminescence, HEK293 lucGAA850 | 360,000 tested, 0.56% active | HEK293 lucGAA850 FXN promoter luciferase reporter, 24 h; percent of 10 µM SAHA response | AID 540364, 2011 | activation, % at 6 µM;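 active = activation above the average of all compounds screened plus 3 SD, cutoff fixed separately per campaign, cut at about 7.5% in these data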;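 note: 0% = DMSO wells and 100% = 10 µM SAHA wells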
# * = called active by the depositor; . = no result given.
SMILES,UPR XBP1 act,CHOP inhibitor,CHOP UPR activ,GAA850 FXN act
CCOC(=O)c1c(-c2ccc(F)cc2)csc1NC(=O)C1CCCO1 (centres undefined),-2.8,75.0*,-2.2,2.9
CC(=O)N1CCc2cc(NC(=O)C3(C)CCN3Cc3ccccc3OC(F)F)ccc21 (centres undefined),.,.,.,-5.6
O=S(CC(O)c1ccccc1)c1ccccc1 (centres undefined),.,.,.,-0.3
COc1ccc(NC(=O)CC2C(=O)N(c3ccc(Cl)cc3)C(=S)N2NC(=O)c2cccc(F)c2)cc1 (centres undefined),-0.9,83.7*,3.1,-3.7
Cc1ccc2nc(N/N=C\c3ccc([N+](=O)[O-])o3)nc(-c3ccccc3)c2c1,3.6,49.5,8.2,1.1
COCCNC(=O)C1CCCN(Cc2ccccc2-c2ccccc2)CC1 (centres undefined),.,.,.,1.0
CCOC(=O)c1cnc2ccc(C)cc2c1Nc1ccc(N2CCOCC2)cc1,-1.8,72.4*,1.4,-3.4
Cc1ccccc1OCC(O)CN1CCN(c2ccc(Cl)cc2)CC1 (centres undefined),-1.5,82.0*,0.7,-0.3
CCc1nc2ccc(C(=O)N(CC)CCN(C)C)cn2c1N(C)C(=O)C1CCCCC1,.,.,.,-0.4
CCCc1cc(-c2n[nH]c(=S)n2C(C)c2ccccc2)cs1 (centres undefined),0.6,95.8*,0.3,0.8
CCOc1ccc(N/C(SCc2cccc([N+](=O)[O-])c2)=C(/C#N)C(N)=O)cc1,1.1,61.5,-0.2,-1.2
COc1cccc(C(=O)/C=C/Nc2ccc(S(=O)(=O)Nc3ccc(C(C)=O)cc3)cc2)c1,-0.8,19.3,1.6,2.5
Cc1cc(C)nc(NS(=O)(=O)c2ccc(N/C=C\C(=O)c3ccc(Cl)cc3)cc2)n1,3.9,82.3*,-2.3,2.6
CC(SC1=NCCS1)C(=O)Nc1nnc(-c2ccc(F)cc2)s1 (centres undefined),-2.6,63.8,3.9,-0.2
CC(=O)Oc1oc(-c2ccccc2)nc1C=Nc1ccccc1,4.4,-2.2,-0.2,0.4
O=S(=O)(c1ccccc1)c1cnn2c(C(F)(F)F)cc(-c3ccccc3)nc12,-1.8,12.5,-0.7,-2.2
Cc1cc(NC(=O)Cn2nnc3sc4c(c3c2=O)CCC(C(C)(C)C)C4)no1 (centres undefined),2.3,81.2*,2.1,1.8
COc1ccc(CC(N)c2csc(NC(=O)c3cc(C(C)(C)C)nn3Cc3ccccc3)n2)cc1 (centres undefined),.,.,.,0.4
CCc1sc(-c2c(C#N)c(N)nc3c2CCCCCC3)cc1[N+](=O)[O-],1.1,76.0*,1.4,6.2
Cc1cc(C(=O)COC(=O)c2ccc[nH]c2=O)c(C)n1-c1ccc(F)cc1,-5.2,75.2*,-6.9,-3.6
CC1C/C(=C\c2cccnc2)C(=O)/C(=C/c2cccnc2)C1 (centres undefined),.,102.0*,.,-13.5
Cc1cc(Cl)c(OCCCSc2nc(C)cc(=O)[nH]2)c(Br)c1,-1.8,85.5*,-0.6,2.3
O=S(=O)(O)c1cccc2c(N=Nc3ccc(O)c4ncccc34)cccc12,.,.,.,-0.7
Nc1ccc(N2CCN(c3ccc(F)cc3)CC2)cc1,1.7,-15.2,-0.6,2.3
Cc1ccc(Nc2c(-c3ccccn3)nc3cccc(C)n23)cc1,17.4,94.2*,21.0,0.5
SMILES,UPR XBP1 act,CHOP inhibitor,CHOP UPR activ,GAA850 FXN act
CC(C)c1ccc(S(=O)(=O)Nc2ccc(SC(F)F)cc2)cc1,0.0,101.1*,-0.1,3.6
COc1cc(C(C)=O)ccc1OCC(=O)N1CCCC1c1ccc2c(c1)OCCCO2 (centres undefined),.,.,.,0.8
FC(F)(F)c1ccc(N2CCN(c3ncnc4c3nnn4Cc3ccccc3)CC2)nc1,4.6,90.6*,2.4,1.0
COc1nnc(-c2ccc(N3CCOCC3)c(NC(=O)c3ccccc3)c2)c2ccccc12,4.5,86.3*,-2.7,-0.4
Cc1cccnc1C1=NOC(Cc2ccccc2)C(=O)N1Cc1ccc2c(c1)OCO2 (centres undefined),.,.,.,-0.3
CCN(CC)CCN(C(=O)c1cc2c(ccc3ccccc32)oc1=O)c1nc2cc3c(cc2s1)OCCO3,209.8*,.,18.8,1.6
OC(COCc1ccc(Cl)cc1)CN1CCN(CC(O)COCc2ccc(Cl)cc2)CC1 (centres undefined),1.9,88.1*,2.1,-4.9
CN(C)c1ccc(NC(=O)Nc2cccc3ccccc23)cc1,-2.1,85.8*,4.7,4.6
